The values that follow come from ChEMBL document CHEMBL1121372, “Synthesis and antihypertensive activity of 5-amino-2-pyridinecarboxylic acid derivatives” (1980).

The subject of test [1] is Rattus norvegicus. The test can be described thus: The compound was tested for antihypertensive effect in spontaneously hypertensive rat (SHR), expressed as fall in blood pressure (BP) at 50 mg/kg dose given per orally. Format: functional. To be noted: route oral. An outline of the steps:
(§1)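 Male SHR, about 16 weeks old, with systolic pressure above 150 mmHg, held in restraint cages. Tail-cuff occlusion was raised to 250 mmHg and then lowered, after 1 h acclimation and at least 3 baseline readings. Dosing was by daily gavage in 3% cornstarch/5% PEG-400/Tween 80 for 2 or 4 days, with 4–6 rats per drug. Readings at 1, 2, 3 and 24 h; peak fall reported.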

The test system of test [2] is Rattus norvegicus. The test can be described thus: Antihypertensive effect in spontaneously hypertensive rat (SHR), expressed as fall in blood pressure (BP) at 50 mg/kg dose given orally. Format: functional. The note with it: route oral. The method, boiled down: as §1
Test [3] concerns Rattus norvegicus. The test can be described thus: The compound was tested for antihypertensive effect in spontaneously hypertensive rat (SHR), expressed as fall in blood pressure (BP) at 100 mg/kg dose given orally. In kind it is functional. To be noted: route oral. An outline of the steps: as §1
Test [4] relates to Rattus norvegicus. Nature of the test: The compound was tested for antihypertensive effect in spontaneously hypertensive rat (SHR), expressed as fall in blood pressure (BP) at 100 mg/kg dose given orally; Inactive. Format: functional, organism-based. On the set-up: dose 100 mg/kg. An outline of the steps:
as §1

Test [5] relates to Rattus norvegicus. Nature of the test: The compound was tested for antihypertensive effect in spontaneously hypertensive rat (SHR), expressed as fall in blood pressure (BP) at 50 mg/kg dose given orally; Inactive. Format: functional, organism-based. The arrangement: dose 50 mg/kg. The method, boiled down: as §1
In test [6] the test system is Rattus norvegicus. The test can be described thus: The compound was tested for antihypertensive effect in spontaneously hypertensive rat (SHR), expressed as fall in blood pressure (BP) at 25 mg/kg dose given orally. In kind it is functional. The note with it: route oral. The method, boiled down:
as §1

For test [7], the system named is Canis familiaris. The test can be described thus: Antihypertensive activity in unanesthetized renal hypertensive dogs measured as mean Blood Pressure at 100 mg per kg dose after peroral administration on day1. Format: functional, Canis lupus familiaris. The note with it: route oral. On the set-up: unit not given beside the values. An outline of the steps: (§2)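 Renal hypertensive dogs, unanesthetized. Test compound given orally once daily as a solid in a gelatin capsule. Blood pressure was taken at 1.5, 3, 6 and 24 h after each daily dose. Activity is the maximum change in mean blood pressure or heart rate over each daily session. Values are mean ± SE, with significance marked at p < 0.05.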

In test [8] the test system is Canis familiaris. Nature of the test: Antihypertensive activity in unanesthetized renal hypertensive dogs measured as mean Blood Pressure at 100 mg per kg dose after peroral administration on day 2. To be noted: route oral. In kind it is functional, Canis lupus familiaris. The method, boiled down:
as §2

Test [9] concerns Rattus norvegicus. Nature of the test: The compound was tested for antihypertensive effect in spontaneously hypertensive rat (SHR), expressed as fall in blood pressure (BP) at 50 mg/kg dose given orally. In kind it is functional. To be noted: route oral. The method, boiled down:
as §1

The source made the active and inactive calls. The rule behind the calls is not given here.

In the test with Rattus norvegicus [1], `CCCCNc1ccc(C(=O)OC)nc1` came in with a BP of under 20 mmHg.

With `Cc1cccc(CN(C)c2ccc(C(=O)O)nc2)c1`, the BP in the test on Rattus norvegicus [2] is over 20 mmHg. The compound `CN(Cc1ccc(Cl)c(Cl)c1)c1ccc(C(=O)O)nc1` gave a BP in the test with Rattus norvegicus [2] of over 60 mmHg. `O=C(O)c1ccc(N(Cc2cccc(Cl)c2)Cc2cccc(Cl)c2)cn1` had a BP with Rattus norvegicus [3] of over 20 mmHg. With `O=C(O)c1ccc(NCc2ccc(Cl)c(Cl)c2)cn1`, in the test with Rattus norvegicus [2], the BP is under 20 mmHg. The same measure, in the same setting: to `O=C(O)c1ccc(NCc2ccccc2F)cn1` belongs over 40 mmHg.

`O=C(O)c1ccc(NCc2ccccc2Cl)cn1`: the BP with Rattus norvegicus [3] is recorded as over 60 mmHg. Turning to `COC(=O)c1ccc(N(C)Cc2cccc(Cl)c2)cn1`, in the test on Rattus norvegicus [2], the BP is over 20 mmHg. Regarding `NNC(=O)c1ccc(NCc2ccc(F)cc2)cn1`, the BP with Rattus norvegicus [2] is recorded as over 40 mmHg. The same measure, in the same setting: as for `O=C(O)c1ccc(NCc2ccccn2)cn1`, the figure is over 20 mmHg. As for `O=C(O)c1ccc(NCc2cccnc2)cn1`, the BP in the test on Rattus norvegicus [3] is given as under 20 mmHg. The compound `COc1cccc(CN(C)c2ccc(C(=O)O)nc2)c1` had a BP with Rattus norvegicus [2] of over 20 mmHg. Regarding `CCC(=O)Nc1ccc(C(=O)O)nc1`, the BP result with Rattus norvegicus [4] was “inactive”. The compound `O/N=C/c1ccc(NCc2ccc(F)cc2)cn1` yielded a BP with Rattus norvegicus [2] of under 20 mmHg. For the compound `O=C(O)c1ccc(Nc2ccccc2)cn1`, the BP entry in the test with Rattus norvegicus [5] was “inactive”. `O=C(O)c1ccc(NCc2cccc(Br)c2)cn1` registered a BP with Rattus norvegicus [2] of over 20 mmHg.

In the test on Rattus norvegicus [2], `COc1ccc(CNc2ccc(C(=O)O)nc2)cc1F` registered a BP of over 20 mmHg. Still for that read-out and setting: as for `O=C(O)c1ccc(NCc2ccncc2)cn1`, the figure is over 20 mmHg. The same measure, in the same setting: as for `NC(=O)c1ccc(NCc2ccc(F)cc2)cn1`, the figure is over 40 mmHg. Compound `COC(=O)c1ccc(NCc2ccc(Cl)cc2)cn1` registered a BP with Rattus norvegicus [3] of over 60 mmHg.

With `CC(C)(C)c1ccc(CNc2ccc(C(=O)O)nc2)cc1`, in the test with Rattus norvegicus [2], the BP was under 20 mmHg. Take `O=C(O)c1ccc(NCCc2ccccc2)cn1`: in the test with Rattus norvegicus [2], the BP is reported as over 20 mmHg. The same measure, in the same setting: to `COc1cccc(CNc2ccc(C(=O)O)nc2)c1` belongs over 20 mmHg.

On to `CN(Cc1cccc(Cl)c1)c1ccc(C(=O)O)nc1`, for which the values for the BP in the test on Rattus norvegicus [6], in the test with Rattus norvegicus [2] and in the test with Rattus norvegicus [3] were over 40 mmHg, over 80 mmHg and over 80 mmHg, respectively. The MBP is reported as -21 with Canis familiaris [7] and -25 in the test with Canis familiaris [8].

In the test on Rattus norvegicus [2], `CN(Cc1ccccc1)c1ccc(C(=O)O)nc1` yielded a BP of over 40 mmHg. As to `CC(Nc1ccc(C(=O)O)nc1)c1ccc(F)cc1` (centres undefined), the BP in the test on Rattus norvegicus [9] is given as over 40 mmHg.

In turn, `CCC(=O)N(Cc1cccc(Cl)c1)c1ccc(C(=O)O)nc1` returned a BP in the test on Rattus norvegicus [3] of under 20 mmHg. `COC(=O)c1ccc(NCc2ccc(F)cc2)cn1` showed a BP in the test with Rattus norvegicus [2] of over 60 mmHg. `O=C(O)c1ccc(NCc2cccc(C(F)(F)F)c2)cn1` came in with a BP in the test with Rattus norvegicus [3] of over 60 mmHg. `Cc1nc(C(=O)O)ccc1N(C)Cc1cccc(Cl)c1` yielded a BP in the test on Rattus norvegicus [3] of over 20 mmHg.
